Screening data (PubChem)
Only some compounds are listed: those with a hit (about 2% of all), similar ones and a draw of the others.
Scp-1 inhibitor = Scp-1 (human) phosphatase inhibition; AID 493091; Recombinant Scp1, phosphopeptide, malachite green phosphate absorbance; inhibition, % at 20 µM; 340,000 tested, 0.88% active;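 active = inhibition above about 50% at 20 µM, limit read from the data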;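 also: plate controls were DMSO wells with enzyme for no effect and wells lacking enzyme for full effect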
Target sequence (Q9GZU7 76-261 limits assumed): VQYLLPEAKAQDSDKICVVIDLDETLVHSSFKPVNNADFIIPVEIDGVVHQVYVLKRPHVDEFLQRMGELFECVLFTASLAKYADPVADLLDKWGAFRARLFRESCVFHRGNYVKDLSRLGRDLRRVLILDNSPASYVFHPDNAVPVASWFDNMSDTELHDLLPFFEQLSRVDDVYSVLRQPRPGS
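assay system = SCP-1 phosphatase catalytic domain, residues 76-261 | buffer or medium = 50 mM Tris acetate pH 5.5, 0.005% Tween-20, 10 mM MgCl2 | incubation = enzyme reaction 45 min at room temperature, colour 5 min, stabilisation 30 min | signal = Phosphate-binding colour reagent, absorbance read at 630 nm | measure = % inhibition at 20 µM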
STEP block = inhibitors of human striatal-enriched phosphatase STEP; P54829; recombinant STEP, OMFP fluorogenic substrate, fluorescence; inhibition, % at 20 µM; 360,000 tested, 0.25% active;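 active = inhibition at 20 µM, scaled per plate between control wells, above about 37%, limit read from the data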;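 also: 0% = DMSO with enzyme and substrate and 100% = substrate only without enzyme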
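Also added – OMFP at 25 µM · Test system – STEP tyrosine phosphatase · Technique – FITC-channel fluorescence of OMFP product · Schedule – 20 min at room temperature, dark · Evaluation – control-normalized % inhibition with plate pattern correction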
DNMT1 inh = DNMT1 (human) enzyme inhibition; P26358; DNMT1 molecular beacon, Hinp1I cleavage, fluorescence; inhibition (reported as % activation of signal), % at 10 µM; 360,000 tested, 0.83% active; AID 588458; in the data active = inhibition above about 50%
LMPTP block = blocks human LMPTP phosphatase. recombinant LMPTP-A, OMFP fluorogenic substrate, fluorescence intensity. inhibition, % at 20 µM. 360,000 tested, 0.22% active. AID 651560;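 active = compounds that cut the enzyme signal by at least half of the control window in the single-dose screen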;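 also: plate controls were DMSO wells with enzyme plus substrate for no effect and substrate without enzyme for full effect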
Target sequence (P24666 whole entry, looked up): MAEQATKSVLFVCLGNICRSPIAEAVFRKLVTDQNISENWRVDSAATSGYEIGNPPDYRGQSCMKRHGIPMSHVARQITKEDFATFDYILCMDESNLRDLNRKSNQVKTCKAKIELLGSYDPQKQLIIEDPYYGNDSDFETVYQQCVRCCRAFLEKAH
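Test system: LMPTP-A phosphatase enzyme; input: 0.625 nM LMPTP-A final; reagent: OMFP substrate, 400 µM final; compound dosing: 20 µM single dose, 3% DMSO; incubation: 50 min dark incubation at room temperature; measured by: endpoint fluorescence intensity from OMFP dephosphorylation; measure: % inhibition relative to no-enzyme and uninhibited control wells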
Rpn11 inh = blocks the human proteasome subunit Rpn11; human 26S proteasome, Ub4-pepOG fluorescence polarization; 20S core pre-blocked with epoxomicin; inhibition, % at 20 µM; 360,000 tested, 0.59% active; AID 588493;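 active = inhibition at 20 µM, scaled to each plate's controls, above about 33%, limit read from the data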
Target sequence (O00487 whole entry, looked up): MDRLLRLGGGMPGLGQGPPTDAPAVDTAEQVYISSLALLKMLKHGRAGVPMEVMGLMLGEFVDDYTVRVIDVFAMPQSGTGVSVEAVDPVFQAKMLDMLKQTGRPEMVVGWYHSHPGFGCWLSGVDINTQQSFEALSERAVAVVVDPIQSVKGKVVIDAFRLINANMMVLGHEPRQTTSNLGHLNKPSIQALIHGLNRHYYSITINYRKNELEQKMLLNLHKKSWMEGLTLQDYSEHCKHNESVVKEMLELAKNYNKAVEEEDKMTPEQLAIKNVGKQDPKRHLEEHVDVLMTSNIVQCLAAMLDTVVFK
Scp1 confirm = confirmation of human Scp-1 phosphatase inhibitors; shares compounds with Scp-1 inhibitor; 2,500 tested, 61% active; inhibition, % at 20 µM; recombinant SCP-1 catalytic domain, phosphate release, malachite green absorbance;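 also: plate controls were DMSO with enzyme for no effect and buffer wells lacking enzyme for full effect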
MG interference = colorimetric interference in Scp-1 counter-screen | Colorimetric interference counterscreen, malachite green absorbance 630 nm | apparent inhibition (interference), % at 20 µM | AID 540313 | shares compounds with Scp-1 inhibitor | 2,500 tested, under 10 active;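 also: compounds added after enzyme reaction finished so only phosphate colour detection is probed; plate controls were DMSO wells with completed Scp-1 reaction for no effect and substrate wells lacking enzyme for full effect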
Scp-1 Tm shift = binds human Scp-1, shifting its melting temperature | shares compounds with Scp-1 inhibitor | Recombinant SCP1, Sypro Orange thermal shift Tm | thermal shift relative to vanadate control, % at 40 µM | 1,500 tested, 25% active;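 active = substances whose mean melting-temperature shift, as a percentage of the reference inhibitor's shift, reaches about 5.3%, limit read from the data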;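 also: 0% = Tm of DMSO wells and 100% = Tm with sodium orthovanadate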
Numbers without * were called inactive; / = no result given.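 The calls were made as follows, unless noted: active = inhibition of at least 30% at 20 µM; inactive = the rest.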

SMILES	Scp-1 inhibitor	STEP block	DNMT1 inh	LMPTP block	Rpn11 inh	Scp1 confirm	MG interference	Scp-1 Tm shift
CCCN(CC(=O)Nc1ccccc1C)C(=O)c1cnc(C)cn1	-4	-2	-1	1	-4	/	/	/
O=C(/C=C/c1ccc(Br)o1)NC(c1ccccc1)c1ccccc1	1	-3	4	3	7	/	/	/
CCOc1ccc(NC(=O)CN(C)C(=O)c2ccc(OCC(=O)N3CCOCC3)c(OC)c2)cc1OCC	-9	-3	0	-1	4	/	/	/
CCCCCc1ccnc(CC(=O)c2ccc(OC)cc2)c1	94*	0	0	-1	0	-18	-19	/
O=C(Nc1nnc(C2CC2)s1)C1CC(=O)N(c2ccc3c(c2)OCCO3)C1 (stereo unspecified)	61*	3	40	3	-11	56*	-18	2
NC(=O)COc1ccc(-n2cnnn2)cc1	68*	6	26	11	-11	52*	-12	-2
O=C(CCC(=O)N/N=C/c1ccco1)N/N=C/c1ccco1	-13	8	21	1	-18	/	/	/
COc1ccc2c3c([nH]c2c1)C(C)N(C(C)=O)CC3 (stereo unspecified)	-11	-2	0	1	-4	/	/	/
O=C(CCN1C(=O)/C(=C\c2cccs2)SC1=S)Nc1ccc(C(=O)O)cc1	10	8	2	14	25	/	/	/
Cc1ccc(SCc2ccc(C(=O)Nc3nccs3)o2)cc1	-2	4	0	1	-10	/	/	/
CC1=NNC(=O)C1CCC(=O)N/N=C/c1c(Cl)cccc1Cl (stereo unspecified)	5	1	-2	0	-4	-8	-6	/
Cc1ccc(C(=O)N/C(N)=N/c2nc3ccccc3o2)cc1	6	2	3	-1	-3	/	/	/
C=CCN1C(=O)/C(=C\C(C)=C\c2ccccc2)SC1=S	5	1	10	-1	-4	/	/	/
Cc1nn(CC(=O)Nc2ccccc2)c(=O)c2ccccc12	70*	-12	3	-1	-2	-3	-5	/
O=C(O)C1(S(=O)(=O)CCC(F)=C(F)F)CC1	98*	0	1	-1	-7	-6	-7	/
O=C(O)/C(=C\c1cccc([N+](=O)[O-])c1)c1ccc(S(=O)(=O)N2CCCCC2)s1	52*	2	23	4	-4	73*	-5	20*
CCC(=O)Nc1cccc(-c2nnc(SCC(=O)NCc3ccco3)n2C)c1	98*	0	1	-3	-3	6	-7	/
COc1ccccc1-c1csc(C(O)(c2ccccc2)C(F)(F)F)n1 (stereo unspecified)	/	-3	-8	3	2	/	/	/
CCCCOC(=O)c1cc(-c2ccc(/C=N/n3cnnc3)o2)ccc1Cl	91*	19	13	11	-5	6	-16	/
O=C(CCCCCCCCC(=O)N/N=C/c1ccco1)N/N=C/c1ccco1	51*	2	9	0	-9	68*	-11	-7
Cc1[nH]c(=O)c(C#N)cc1-c1csc(-c2ccccc2)n1	9	-2	15	60*	11	/	/	/
COc1ccc(-c2ccc(/C=N/NC(=O)c3cccnc3)o2)c([N+](=O)[O-])c1	96*	32	-1	53*	-56	82*	-12	4
COc1cc(C(=O)N/N=C/c2sc(=O)n(-c3ccccc3)c2Cl)cc(OC)c1OC	50*	5	1	0	22	-21	-17	/
Cc1nc(NN)nc(NCc2ccccc2)n1	8	-2	3	3	-1	/	/	/
C[N+]1(CCOc2ccc([N+](=O)[O-])cc2)CCOCC1	106*	-1	3	-3	-2	85*	-11	-11
SMILES	Scp-1 inhibitor	STEP block	DNMT1 inh	LMPTP block	Rpn11 inh	Scp1 confirm	MG interference	Scp-1 Tm shift
COc1cc(/C=C(\C(=O)O)c2ccc(S(=O)(=O)N3CCCC3)s2)cc(OC)c1	41	1	12	2	-8	/	/	/
O=C(OCc1nnc(-c2ccccc2)o1)c1ccc(S(=O)(=O)NCc2ccco2)cc1	53*	-1	19	2	-1	68*	-11	5
Nc1nc(SCc2ccccc2)c2ncn(C3OC(CO)C(O)C3O)c2n1 (stereo unspecified)	-7	-1	-4	-1	-1	/	/	/
CC(=O)N1C[C@H]2CON(C)[C@H]2C[C@H]1c1ccc(-c2cccnc2)cc1	/	0	5	-1	1	/	/	/
COc1cc(/C=N/NC(=O)c2c(C)nnn2-c2nonc2N)ccc1O	2	-2	1	-1	-1	/	/	/
O=C(NCc1ccc2c(c1)OCO2)c1cc(-n2cnnc2)ccc1Cl	85*	-1	-5	-1	-12	10	-17	/
C/C(=N\NC(=O)c1cc2ccccc2cc1O)c1ccccn1	17	22	-1	0	27	/	/	/
COc1ccc(Nc2nc3cc(-c4ccccc4C)sc3c(=O)n2C)cc1OC	/	0	-17	3	1	/	/	/
COc1cc(/C=C2\SC(=S)N(C(C(=O)O)c3ccccc3)C2=O)cc(OC)c1OC (stereo unspecified)	-2	-2	5	3	-3	/	/	/
CS(=O)(=O)Nc1cccc(NC(=O)C2Cc3c(-c4cccc(F)c4)ccnc3O2)c1 (stereo unspecified)	/	0	-2	0	-1	/	/	/
O=C(NCC1CCCCC1)c1ccc2nc([C@@H]3O[C@H](CO)[C@H](O)[C@H](O)[C@H]3O)[nH]c2c1	/	-1	-2	-4	8	/	/	/
Nc1c(C(=O)Nc2ccccc2F)sc2nc(-c3cccnc3)ccc12	-3	0	-3	4	28	/	/	/
CCC(=O)c1ccc(OC(=O)C2CCN(C3=NS(=O)(=O)c4ccccc43)CC2)cc1	13	-3	8	0	4	/	/	/
COc1ccc(C)cc1NC(=O)c1ccc2c(=O)n3c(nc2c1)CCCCC3	56*	0	-1	1	-3	3	-1	/
CCCCCCOc1ccc(N2C(=O)CC(N3CCC(C(=O)OCC)CC3)C2=O)cc1 (stereo unspecified)	3	-2	6	0	-5	/	/	/
